RGS4 block = human RGS4 inhibition. HEK293 M3R/RGS4 inducible, Fluo-4 calcium flux; active compounds read high; triggered by carbachol at its EC20. B-score at 10 µM. AID 463165. P49798. 310,000 compounds, 0.45% hits;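 active = B-score, a plate-corrected calcium signal, over three deviations above library mean, with baseline fluorescence within five deviations of library mean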;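 also: RGS4 expression induced by doxycycline in cells with stable M3 receptor; B-score is computed from the integrated fluorescence ratio over baseline after carbachol; higher B-score means a larger calcium signal and so more RGS4 inhibition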
Target sequence (P49798 whole entry, looked up): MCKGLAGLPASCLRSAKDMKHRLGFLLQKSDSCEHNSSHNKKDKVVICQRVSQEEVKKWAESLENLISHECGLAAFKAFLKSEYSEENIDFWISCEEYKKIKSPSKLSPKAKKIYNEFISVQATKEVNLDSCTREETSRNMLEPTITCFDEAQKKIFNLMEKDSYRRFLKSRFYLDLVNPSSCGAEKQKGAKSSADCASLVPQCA
MrgX1 antagonist = antagonists of human MrgX1 receptor. Q96LB2. 310,000 compounds, 1.3% hits. MRGX1-HEK293 calcium flux, Fluo-4, BAM8-22 antagonism; active compounds read low. B-score at 10 µM;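 active = calcium-response B-score plate-corrected more than 3 library SD below zero, starting fluorescence within 5 deviations, no agonist response on first addition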;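 also: peak minus trough fluorescence over baseline after final BAM8-22 challenge near maximal dose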
Target sequence (Q96LB2 whole entry, looked up): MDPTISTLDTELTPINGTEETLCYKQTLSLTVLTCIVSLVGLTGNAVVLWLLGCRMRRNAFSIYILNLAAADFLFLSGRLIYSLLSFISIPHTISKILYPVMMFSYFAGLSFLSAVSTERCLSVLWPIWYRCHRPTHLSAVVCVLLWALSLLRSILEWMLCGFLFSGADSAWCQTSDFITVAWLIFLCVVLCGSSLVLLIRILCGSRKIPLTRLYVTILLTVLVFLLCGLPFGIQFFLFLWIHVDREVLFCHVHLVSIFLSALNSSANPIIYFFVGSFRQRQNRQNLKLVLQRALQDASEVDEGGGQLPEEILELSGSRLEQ
MrgX1 allo act = allosterically activates human MrgX1 receptor signaling. AID 588675. Q96LB2. B-score at 10 µM. 310,000 compounds, 0.63% hits. MrgX1-HEK293, Fluo-4 calcium flux, FDSS; active compounds read high;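 active = plate-corrected calcium response at least 3 library SD above typical, normal starting fluorescence, not activating the receptor alone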;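 also: compound read alongside a low EC10 to EC30 dose of BAM8-22 agonist; peak minus trough fluorescence over baseline measured at the second addition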
RGS4 act = RGS4 potentiation or activation. HEK293 M3R/inducible RGS4, carbachol calcium flux Fluo4; active compounds read low. B-score at 10 µM. 310,000 compounds, 0.92% hits. AID 463111;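 active = B-score of the integrated calcium signal more than 4 SD below the library mean, with starting fluorescence not abnormally high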;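 also: negative B-score means reduced calcium response which marks RGS4 activation or potentiation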
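Detection: kinetic calcium fluorescence imaging with Fluo4-AM dye, 2 µM / Material: HEK293 cells with stable M3R and inducible RGS4 / Schedule: recording 10 s baseline at 1 Hz, 100 s post-agonist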
MrgX1 ag = agonists of human MrgX1 receptor. 310,000 compounds, 0.44% hits. Q96LB2. MrgX1-HEK293 cells, Fluo-4 calcium fluorescence, agonist mode; active compounds read high. B-score at 10 µM;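 active = calcium response B-score plate-corrected fluorescence ratio at least 3 library SD, with starting fluorescence B-score inside 5 SD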
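Test system: HEK293 cells stably expressing human MrgX1 receptor; Input: fifteen thousand cells per well; Dosing: compound delivered in addition one of three; Schedule: overnight seeding, then 1 h dark dye loading; Technique: Fluo-4 NW calcium fluorescence; Measure: B-scored fluorescence response ratio; Controls: positive and negative controls per plate.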
RGS4 activ val = RGS4 activation, validation assay; inhibition, % at 10 µM; shares compounds with RGS4 act; AID 602282; 1,100 compounds, 89% hits; HEK293 M3R/RGS4 inducible, carbachol calcium flux Fluo4;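 active = inhibition above 3 SD of the buffer control wells, cut at about 41% in these data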;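 also: signal is the integrated peak-minus-minimum Fluo4 fluorescence over baseline ratio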
M3R Ca counter = activity in cells without induced RGS4 expression; shares compounds with RGS4 act; HEK293 M3R non-induced RGS4, Fluo4 calcium flux; after carbachol challenge at its EC90; inhibition, % at 10 µM; 1,100 compounds, 82% hits; AID 602283;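 active = inhibition exceeding 3 SD of buffer-only control wells, cut at about 26% in these data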;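 also: percent drop in integrated peak-minus-baseline over baseline Fluo4 ratio after carbachol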
MrgX1 ag reconf = human MrgX1 agonism, re-confirmation screen. shares compounds with MrgX1 ag. MrgX1-HEK293, Fluo-4 calcium fluorescence, FDSS. activation, % at 10 µM. 600 compounds, 78% hits;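 active = calcium signal rise, corrected for plate position, at least 3 library SD high, with starting brightness within 5 such deviations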
MrgX1 allo conf = confirmation of human MrgX1 receptor positive allosteric modulators; 1,200 compounds, 13% hits; activation (ratio percentage), % at 10 µM; shares compounds with MrgX1 allo act; MrgX1-HEK293, Fluo-4 calcium fluorescence, FDSS;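 active = ratio at least 3 SD above the weak peptide control, stable starting fluorescence, no direct agonism earlier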;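 also: compound followed by low BAM8-22 agonist challenge near EC20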
MrgX1 ant reconf = reconfirmed antagonist of human MrgX1 receptor signaling; remaining BAM8-22 calcium response % of control (active compounds read low), % at 10 µM; MrgX1-HEK293, BAM8-22 calcium flux, Fluo-4; active compounds read low; shares compounds with MrgX1 antagonist; 2,300 compounds, 19% hits;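 active = remaining agonist calcium response no higher than 100% minus 3 SD of agonist-only control wells, with starting fluorescence near control levels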;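 also: agonist BAM8-22 given at a near maximal EC90 to ECmax level; peak minus minimum fluorescence divided by baseline after agonist addition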
HEK293 Ca flux = MrgX1 antagonist counter-screen hit in parental HEK293 cells. shares compounds with MrgX1 antagonist. Fluo-4 calcium fluorescence, FDSS. fluorescence ratio F(max-min)/F0 at 10 µM. 4,000 compounds, 2% hits. AID 624111;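 active = duplicate-averaged calcium fluorescence ratio at least three times the standard deviation of buffer wells, a nonspecific response in parental cells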
HEK293 Ca counter = MrgX1 allosteric activator counter-screen hit in parental HEK293 cells; shares compounds with MrgX1 antagonist; parental HEK293 calcium flux, Fluo-4 fluorescence ratio; active compounds read high; fluorescence ratio F(max-min)/F0 at 10 µM; 4,000 compounds, 0.4% hits; AID 624114;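 active = calcium fluorescence ratio, averaged over duplicates, at least 3 SD of the buffer-well ratio, meaning a nonspecific response in receptor-free cells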;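 also: untransfected parental HEK293 lacking MrgX1 used as counterscreen for MrgX1 allosteric activators; fluorescence change taken during the second addition on a kinetic imager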
HEK293 Ca cntr2 = activity in parental HEK293 cells lacking MrgX1 receptor | Fluo-4 calcium fluorescence (FDSS); active compounds read high | shares compounds with MrgX1 antagonist | fluorescence ratio F(max-min)/F0 at 10 µM | 4,000 compounds, 8.7% hits;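 active = calcium fluorescence ratio at least three times the spread of buffer wells, meaning a non-specific response in parental cells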
* marks the source's active call; other numbers are inactive results; i = inactive; · = no result shown. Shown are actives, neighbours in structure and some others; about 3.5% of the full set was active somewhere.

SMILES | RGS4 block | MrgX1 antagonist | MrgX1 allo act | RGS4 act | MrgX1 ag | RGS4 activ val | M3R Ca counter | HEK293 Ca flux | HEK293 Ca counter | HEK293 Ca cntr2 | others
CC(Oc1ccc(Cl)cc1Cl)C(=O)N(C)c1ccccc1 (stereo not given) | i | i | i | i | i | · | · | · | · | ·
CCCc1ccc(Oc2cn[nH]c2-c2ccc(O)c(C)c2O)cc1 | i | -6.8* | i | -9.1* | i | 93* | 94* | i | i | i | MrgX1 ant reconf=i
CC(C)NC(=O)NC(=O)CSc1ccccc1F | i | i | i | i | i | · | · | · | · | ·
O=C(CSc1nc2ccccc2c2c1CCCC2)N1CCOCC1 | i | i | 19* | -9.3* | i | 92* | 92* | i | i | i | MrgX1 allo conf=i
CCOc1ccc2nc(NCCNC(=O)C3CC3)c(C)cc2c1 | i | i | i | i | i | · | · | · | · | ·
COc1cccc(NC(=O)Nc2nc(-c3ccc(OC)c(OC)c3)cs2)c1 | i | -7* | i | -8.1* | i | 92* | 85* | i | i | i | MrgX1 ant reconf=22%*
O=C(CN1C(=O)S/C(=C\C=C\c2ccccc2)C1=O)Nc1ccccc1C(=O)O | i | i | i | i | i | · | · | · | · | ·
OCCCNc1ncnc2oc(-c3ccccc3)c(-c3ccccc3)c12 | i | -5* | i | -8.4* | i | 0 | 0 | i | i | i | MrgX1 ant reconf=i
Cc1ccc(-c2nnc(NC3CCCC3)s2)cc1 | i | i | i | i | i | · | · | · | · | ·
O=C(NCc1ccco1)C1CCCN(S(=O)(=O)c2ccc(Br)cc2)C1 (stereo not given) | i | i | i | i | i | · | · | · | · | ·
CC1(C)CC(=O)C2=C(C1)Nc1ccccc1NC2 | i | i | i | -7.9* | 34* | 0 | 0 | i | i | i | MrgX1 ag reconf=i
Cc1cc(C)nc(/N=C(\N)Nc2ccc(OCc3ccccc3)cc2)n1 | i | i | i | -10* | 161* | 87* | 62* | i | i | 128* | MrgX1 ag reconf=590%*
CS(=O)(=O)N1CCc2cc(C(=O)Nc3ccccc3Cl)ccc21 | i | i | i | i | i | · | · | · | · | ·
COc1ccc(CNC(=O)CN(C(=O)c2csnn2)c2cccc3ccccc23)cc1 | i | i | i | i | i | · | · | · | · | ·
Cc1ccccc1OCC(=O)Nc1ccc(N2CCN(C(=O)c3ccco3)CC2)cc1 | i | i | i | i | i | · | · | · | · | ·
c1ccc(Cn2nnc3cnccc32)cc1 | i | -6.7* | i | -8.4* | i | 0 | 0 | i | i | i | MrgX1 ant reconf=i
CCCOc1ccc(C(=O)NC(=S)NNC(=O)c2c(-c3ccccc3)noc2C)cc1 | i | i | i | -11* | 105* | 92* | 82* | i | i | 115* | MrgX1 ag reconf=690%*

Screening results as filed in PubChem BioAssay.
